Experimental data: ChEMBL document CHEMBL1157903, “Synthesis and structure-activity relationships of 2-aryl-4-oxazolylmethoxy benzylglycines and 2-aryl-4-thiazolylmethoxy benzylglycines as novel, potent PPARalpha selective activators- PPARalpha and PPARgamma selectivity modulation” (Bioorg Med Chem Lett, 2010)

Legend:
[1] = biological target: T1, Peroxisome proliferator-activated receptor alpha (Homo sapiens, UniProt Q07869); assay: Agonist activity against human Gal4-fussed PPARalpha in HEK293 cells by luciferase reporter gene assay; type: functional, cell-based
T1 sequence (Q07869 whole entry): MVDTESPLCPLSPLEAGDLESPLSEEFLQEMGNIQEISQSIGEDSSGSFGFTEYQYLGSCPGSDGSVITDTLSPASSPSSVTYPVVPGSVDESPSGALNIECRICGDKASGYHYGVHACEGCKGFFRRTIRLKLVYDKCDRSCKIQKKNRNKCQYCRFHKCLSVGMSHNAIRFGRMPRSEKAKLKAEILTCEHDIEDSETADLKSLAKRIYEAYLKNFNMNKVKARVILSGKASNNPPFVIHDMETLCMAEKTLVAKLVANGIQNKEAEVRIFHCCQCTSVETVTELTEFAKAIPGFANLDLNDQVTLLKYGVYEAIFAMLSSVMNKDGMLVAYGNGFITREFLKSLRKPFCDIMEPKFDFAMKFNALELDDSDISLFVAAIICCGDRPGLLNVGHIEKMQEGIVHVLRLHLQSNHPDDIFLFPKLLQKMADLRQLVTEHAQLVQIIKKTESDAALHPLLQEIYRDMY
In short: (§1)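 Transactivation assay in HEK293 cells with a luciferase reporter. After cell lysis, luciferin is added and luminescence is read. EC50 is the ligand concentration giving half-maximal fold induction. Maximal efficacy is expressed as % of standards, with fenofibrate at 100 µM = 100% for PPARα and rosiglitazone at 1 µM = 100% for PPARγ. Data are normalized to known agonists at 1 µM.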

[2] = biological target: T2, Peroxisome proliferator-activated receptor alpha (Homo sapiens) (UniProt Q07869); assay: Agonist activity against human Gal4-fussed PPARalpha by luciferase reporter gene assay relative to finofibrate; type: functional
T2 sequence (whole entry): T1 sequence (Q07869 whole entry)
In short: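 Gal4-fused human PPARα transactivation in HEK293 cells with a luciferase reporter, read as luminescence after cell lysis and luciferin addition. EC50 is the ligand concentration (µM) giving half-maximal fold induction. Maximal efficacy is expressed as a percentage of fenofibrate at 100 µM (set as 100%). Intrinsic activity is the response at 1 µM as a percentage of the standard at 1 µM.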

[3] = biological target: T3, Peroxisome proliferator-activated receptor gamma (Homo sapiens, UniProt P37231); assay: Agonist activity against human Gal4-fussed PPARgamma in HEK293 cells by luciferase reporter gene assay; type: functional, cell-based; in short: as §1
T3 sequence (P37231 whole entry): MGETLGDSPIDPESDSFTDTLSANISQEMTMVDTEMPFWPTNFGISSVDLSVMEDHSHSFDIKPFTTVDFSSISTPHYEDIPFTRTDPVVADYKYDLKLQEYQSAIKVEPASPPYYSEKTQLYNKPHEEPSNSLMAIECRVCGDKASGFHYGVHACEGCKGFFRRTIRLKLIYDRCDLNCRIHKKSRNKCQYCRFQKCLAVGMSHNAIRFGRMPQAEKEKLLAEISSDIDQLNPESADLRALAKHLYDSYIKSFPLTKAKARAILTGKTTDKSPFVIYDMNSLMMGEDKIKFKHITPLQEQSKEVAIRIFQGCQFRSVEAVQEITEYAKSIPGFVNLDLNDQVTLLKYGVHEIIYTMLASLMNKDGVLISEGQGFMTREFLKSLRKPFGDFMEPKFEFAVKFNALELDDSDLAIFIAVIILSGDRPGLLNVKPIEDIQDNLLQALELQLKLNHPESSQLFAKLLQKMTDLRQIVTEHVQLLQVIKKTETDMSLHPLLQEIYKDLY

[4] = biological target: T4, Peroxisome proliferator-activated receptor gamma (Homo sapiens) (UniProt P37231); assay: Agonist activity against human Gal4-fussed PPARgamma by luciferase reporter gene assay relative to rosiglitazone
T4 sequence (whole entry): T3 sequence (P37231 whole entry)

Cricetulus griseus = organism: Cricetulus griseus; assay: Agonist activity at hamster PPARalpha relative to fenofibrate; type: functional
Hamster [5] = assay: Antidyslipidemic activity in hamster assessed as decrease in triglyceride level at 10 mg/kg, po; type: functional, Cricetinae; parameters: scale not given: the % may be the effect or the level left
In short: (§2)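 Hamsters kept on high-fat diet for 2 weeks, then dosed 10 mg/kg by oral gavage once daily for 21 days (n = 8). Vehicle: 5% cremophor, 10% NMP, 5% EtOH, 80% water. HDL-c and TG measured at study end. Statistics by Dunnett test, p < 0.05.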

[6] = Agonist activity at hamster PPARalpha; type: functional, Cricetulus griseus
Hamster [7] = assay: Antidyslipidemic activity in hamster assessed as decrease in HDL level at 10 mg/kg, po; type: functional, Cricetinae; parameters: scale not given: the % may be the effect or the level left; in short: as §2
[8] = Oral bioavailability in Sprague-Dawley rat at 10 mg/kg; type: ADME, organism-based; conditions: in vivo
In short: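 Male Sprague-Dawley rats (n = 2). Oral dose 10 mg/kg, with 5 mg/kg IV for comparison. Vehicle: 10% NMP, 20% PEG-400, 70% potassium phosphate buffer.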

Hamster [9] = assay: Induction of PDK4 mRNA level in hamster liver at 10 mg/kg, po after 6 hrs relative to fenofibrate; type: functional, Cricetinae
In short: (§3)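 Single oral dose of 10 mpk in hamsters, with fenofibrate reference at 100 mpk. Liver PDK4 and HD mRNA measured at 6 h post-dose. Values expressed relative to fenofibrate, set as 100%.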

[10] = Half life in Sprague-Dawley rat at 5 mg/kg, iv and 10 mg/kg, po; type: ADME, organism-based; conditions: in vivo
In short: (§4)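 Male Sprague-Dawley rats (n = 2) given 5 mg/kg IV and 10 mg/kg PO. Vehicle: 10% NMP, 20% PEG-400, 70% potassium phosphate buffer.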

[11] = Clearance in Sprague-Dawley rat at 5 mg/kg, iv and 10 mg/kg, po; type: ADME, organism-based; conditions: in vivo; in short: as §4
[12] = Mean retention time in Sprague-Dawley rat at 5 mg/kg, iv and 10 mg/kg, po; type: ADME, organism-based; conditions: in vivo; in short: as §4
[13] = Drug level in hamster liver at 10 mg/kg, po; type: ADME, organism-based; parameters: dose 10 mg/kg, route oral; conditions: cricetinae, in vivo, read-out: Drug uptake
In short: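 High-fat-fed hamsters (2 weeks on diet), 10 mg/kg po once daily for 21 days (n = 8). Vehicle: 5% cremophor/10% NMP/5% EtOH/80% water. Liver drug level taken 1 h post-dose in the fed state.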

Hamster [14] = assay: Induction of hydrase mRNA level in hamster liver at 10 mg/kg, po after 6 hrs relative to fenofibrate; type: functional, Cricetinae; in short: as §3
[15] = Volume of distribution at steady state Sprague-Dawley rat at 5 mg/kg, iv and 10 mg/kg, po; type: ADME, organism-based; conditions: in vivo, read-out: Vdss; in short: as §4

Structure (SMILES)	EC50 [1] [nM]	Emax [2] [%]	EC50 [3] [nM]	Emax [4] [%]	also measured
COC(=O)N(CC(=O)O)Cc1cccc(OCc2coc(-c3ccc(F)cc3F)n2)c1	1090	78	> 25000	–	–
COC(=O)N(CC(=O)O)[C@@H](C)c1cccc(OCc2coc(-c3ccc(C)cc3)n2)c1	87	87	20700	130	–
COc1cc(OC(=O)N(CC(=O)O)[C@@H](C)c2cccc(OCc3coc(-c4ccc(Cl)cc4)n3)c2)ccc1F	51	64	1440	74	–
COC(=O)N(CC(=O)O)Cc1cccc(OCc2coc(-c3ccc(C(F)(F)F)cc3)n2)c1	68	74	4810	34	–
COC(=O)N(CC(=O)O)[C@@H](C)c1cccc(OCc2coc(-c3ccc(Cl)cc3)n2)c1	73	65	> 8300	189	–
C[C@@H](c1cccc(OCc2coc(-c3ccc(Cl)cc3)n2)c1)N(CC(=O)O)C(=O)Oc1ccccc1	145	53	1690	43	–
COc1cccc(OC(=O)N(CC(=O)O)[C@@H](C)c2cccc(OCc3coc(-c4ccc(Cl)cc4)n3)c2)c1	13	69	772	95	Emax (Cricetulus griseus): 71%; Activity (Hamster [5]): 49%; EC50 [6]: 66 nM; Activity (Hamster [7]): 39%
COC(=O)N(CC(=O)O)Cc1cccc(OCc2coc(-c3ccc(C)cc3)n2)c1	29.9	85	15600	94	–
Cc1ccc(F)c(OC(=O)N(CC(=O)O)[C@@H](C)c2cccc(OCc3coc(-c4ccc(Cl)cc4)n3)c2)c1	471	56	710	58	–
Cc1cccc(OC(=O)N(CC(=O)O)[C@@H](C)c2cccc(OCc3coc(-c4ccc(Cl)cc4)n3)c2)c1	22	62	571	83	–
COC(=O)N(CC(=O)O)Cc1cccc(OCc2nc(-c3ccc(Cl)cc3)oc2C)c1	–	79	–	82	Emax (Cricetulus griseus): 83%; Activity (Hamster [9]): 230%; half-life [10]: 3.2 h; clearance [11]: 4.3 mL/min/kg; MRT [12]: 2.8 h; Activity (Hamster [5]): 77%; Activity (Hamster [7]): 20%; Activity (Hamster [14]): 277%; Vd [15]: 0.7 L/kg
COc1ccc(OC(=O)N(CC(=O)O)[C@@H](C)c2cccc(OCc3coc(-c4ccc(Cl)cc4)n3)c2)cc1	66	69	970	62	–

Further lines, with some results ahead:

EC50 [1] [nM]	Emax [2] [%]	EC50 [3] [nM]	Emax [4] [%]	Structure (SMILES)	also measured
1450	117	4020	54	COC(=O)N(CC(=O)O)Cc1cccc(OCc2csc(-c3cccc(Cl)c3)n2)c1	–
1230	105	> 25000	–	COC(=O)N(CC(=O)O)Cc1cccc(OCc2coc(-c3ccccc3)n2)c1	–
451	92	> 25000	–	COC(=O)N(CC(=O)O)Cc1cccc(OCc2coc(-c3cccc(C)c3)n2)c1	–
395	97	6390	54	COC(=O)N(CC(=O)O)Cc1cccc(OCc2coc(-c3ccc(F)c(Cl)c3)n2)c1	–
> 2500	–	5040	55	COC(=O)N(CC(=O)O)Cc1cccc(OCc2csc(-c3ccccc3Cl)n2)c1	–
235	88	> 25000	–	COC(=O)N(CC(=O)O)Cc1cccc(OCc2coc(-c3ccc(F)cc3)n2)c1	–
90	90	4690	35	COC(=O)N(CC(=O)O)Cc1cccc(OCc2csc(-c3ccc(Cl)cc3)n2)c1	–
304	70	> 25000	–	COC(=O)N(CC(=O)O)Cc1cccc(OCc2csc(-c3ccccc3)n2)c1	–
46.6	73	3440	73	COC(=O)N(CC(=O)O)Cc1cccc(OCc2csc(-c3ccc(C(F)(F)F)cc3)n2)c1	Emax (Cricetulus griseus): 65%; bioavailability [8]: 75%; Activity (Hamster [9]): 308%; half-life [10]: 7.9 h; clearance [11]: 0.5 mL/min/kg; MRT [12]: 6 h; Activity (Hamster [5]): 72%; EC50 [6]: 811 nM; concentration [13]: 86.8 µM; Activity (Hamster [7]): 52%; Activity (Hamster [14]): 126%; Vd [15]: 0.3 L/kg
41.8	71	9290	84	COC(=O)N(CC(=O)O)Cc1cccc(OCc2csc(-c3ccc(C)cc3)n2)c1	–
